Results: ChEMBL document CHEMBL1156117, “Anti-trypanosomatid benzofuroxans and deoxygenated analogues: synthesis using polymer-supported triphenylphosphine, biological evaluation and mechanism of action studies” (Eur J Med Chem, 2009)
pIC50: −log10 of the molar value. The source made the active and inactive calls. No cut-off for these calls is given here.

Legend:
Trypanosoma cruzi [1] = assay: Antitrypanosomal activity against Trypanosoma cruzi CL Brener epimastigotes assessed as parasite viability after 5 days by MTT assay; type: functional, organism-based; conditions: 120 h
In short: (§1)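 Promastigotes (L. braziliensis, L. pifanoi) grown at 28 °C in axenic RPMI with 5% FBS. T. cruzi CL Brener epimastigotes grown in BHI-tryptose with 5% foetal serum. 24-well plates, 1 mL/well, seeded from exponential-phase culture. Compounds in DMSO, added at several concentrations (0.5–50.0) and kept 5 days. Then MTT 0.4 mg/mL for 3 h at 37 °C. Formazan dissolved in DMSO, OD595 read. Triplicate per concentration, six growth controls. Cytotoxicity % calculated against growth and medium blanks, IC50 derived.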

Trypanosoma cruzi [2] = assay: Antitrypanosomal activity against Trypanosoma cruzi Tulahuen 2 epimastigotes assessed as parasite growth inhibition after 5 days; type: functional, organism-based
In short: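 Tulahuen 2 epimastigotes grown at 28 °C in BHI-tryptose with 5% foetal calf serum. Late-log cells seeded at 3×10⁶/mL in 24-well plates with compound from DMSO stock (final DMSO ≤0.8%; control 0.8% DMSO). A610 read at day 0 and day 5. Growth inhibition calculated from the corrected absorbance ratio to control; IC50 is the concentration giving 50% of the control ratio.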

Leishmania braziliensis [3] = assay: Antileishmanial activity against Leishmania braziliensis MHOM/BR/00/LTB300 promastigotes assessed as parasite viability after 5 days by MTT assay; type: functional, organism-based; conditions: MHOM/BR/00/LTB300, 120 h; in short: as §1
Leishmania pifanoi [4] = assay: Antileishmanial activity against Leishmania pifanoi MHOM/VE/57/LV135 promastigotes assessed as parasite viability after 5 days by MTT assay; type: functional, organism-based; conditions: MHOM/VE/57/LV135, 120 h; in short: as §1
Trypanosoma cruzi [5] = assay: Antitrypanosomal activity against Trypanosoma cruzi epimastigotes; type: functional, organism-based
[6] = molecular target: Cruzipain (Trypanosoma cruzi) (UniProt P25779); assay: Inhibition of Trypanosoma cruzi cruzipain at 100 uM
Leishmania braziliensis [7] = assay: Ratio of compound IC50 to Miltefosine IC50 for Leishmania braziliensis MHOM/BR/00/LTB300 promastigotes; type: functional
[8] = molecular target: Cruzipain (Trypanosoma cruzi) (UniProt P25779); assay: Inhibition of Trypanosoma cruzi cruzipain at 50 uM
[9] = molecular target: Cruzipain (Trypanosoma cruzi) (UniProt P25779); assay: Inhibition of Trypanosoma cruzi cruzipain at 25 uM
J774 = assay: Cytotoxicity against mouse J774 macrophages after 48 hrs by MTT assay; type: cell-based
In short: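 Exposed to compounds (1.0–400.0) for 48 h, washed with PBS, then MTT 0.4 mg/mL for 3 h. Formazan dissolved in DMSO, OD595 read. Triplicate per concentration, six growth controls. % cytotoxicity calculated against blanks.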

[10] = Selectivity index, ratio of IC50 for mouse J774 macrophages to IC50 for Trypanosoma cruzi Tulahuen 2 epimastigotes
Trypanosoma cruzi [11] = assay: Induction of free radical production Trypanosoma cruzi microsomal fraction at 1 mM using DMPO and FXN spin trapping by ESR spectroscopic analysis; type: functional; conditions: Microsome
In short: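 T. cruzi microsomal fraction at 4 mg protein/mL, in 20 mM phosphate buffer pH 7.4 with 1 mM NADPH, 1 mM EDTA and 100 mM DMPO or FXN spin trap. Compound added at 1 mM final, dissolved in spectroscopy-grade DMF. Radical adducts detected by ESR.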

Trypanosoma cruzi [12] = assay: Inhibition of Trypanosoma cruzi Tulahuen 2 mitochondrial dehydrogenase at 20 uM after 120 mins by MTT assay relative to control
In short: (§2)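 10⁶ parasites/well (T. cruzi Tulahuen 2 or Y epimastigotes, or L. braziliensis LTB300 promastigotes) in 500 µL medium with 20 µM compound, at 28 °C for up to 240 min; untreated duplicate wells served as time-matched controls. MTT (5 mg/mL stock in PBS) added for 2 h, stopped with acidic isopropanol, A570 read. Activity expressed as % of untreated parasites.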

Trypanosoma cruzi [13] = assay: Inhibition of Trypanosoma cruzi Y mitochondrial dehydrogenase at 20 uM after 120 mins by MTT assay relative to control; in short: as §2
Leishmania braziliensis [14] = assay: Inhibition of Leishmania braziliensis MHOM/BR/00/LTB300 promastigotes mitochondrial dehydrogenase at 20 uM by MTT assay relative to control; conditions: TDE = time-dependent effect; in short: as §2
Leishmania pifanoi [15] = assay: Antileishmanial activity against Leishmania pifanoi MHOM/VE/57/LV135 promastigotes assessed as parasite viability at 5 uM after 5 days by MTT assay; type: functional; conditions: MHOM/VE/57/LV135, 120 h, read-out: GI
In short: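 L. pifanoi LV135 promastigotes grown at 28 °C in axenic RPMI with 5% FBS. Tested at a single concentration of 5.0 over 5 days. MTT 0.4 mg/mL for 3 h at 37 °C, formazan dissolved in DMSO, OD595 read. Percent growth inhibition reported versus untreated growth controls, with medium blanks subtracted.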

[16] = Trypanosoma cruzi, Tulahuen 2, 120 h

Chain of Cruzipain (Trypanosoma cruzi) (P25779 123-467 limits assumed): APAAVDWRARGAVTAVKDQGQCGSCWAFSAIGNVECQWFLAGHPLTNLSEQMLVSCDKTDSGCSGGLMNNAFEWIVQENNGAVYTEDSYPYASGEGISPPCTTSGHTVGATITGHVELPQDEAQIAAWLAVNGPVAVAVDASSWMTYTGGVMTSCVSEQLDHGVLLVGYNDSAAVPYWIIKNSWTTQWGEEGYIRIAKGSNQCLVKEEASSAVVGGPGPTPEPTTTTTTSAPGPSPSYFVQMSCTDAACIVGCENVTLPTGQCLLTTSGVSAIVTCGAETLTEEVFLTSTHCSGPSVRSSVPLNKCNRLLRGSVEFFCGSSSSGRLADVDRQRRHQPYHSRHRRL

SMILES	pIC50 (Trypanosoma cruzi [1])	pIC50 (Trypanosoma cruzi [2]; [16])	Selectivity Index [10]	pIC50 (J774; Mus musculus, J774, 48 h)	further results
[O-][n+]1onc2ccc(/C=C\Sc3ccc(Cl)cc3)cc21	5.55	5.38	–	–	–
[O-][n+]1onc2ccc(/C=C/Sc3ccccc3)cc21	–	–	–	–	pIC50 (Leishmania braziliensis [3]): 5.82; pIC50 (Leishmania pifanoi [4]): 5.37; pIC50 (Trypanosoma cruzi [5]): 5.59
[O-][n+]1onc2ccc(/C=C\Sc3ccccc3)cc21	–	–	–	–	pIC50 (Leishmania braziliensis [3]): 6.05; inhibition [6]: 30%; Ratio IC50 (Leishmania braziliensis [7]): 10; pIC50 (Leishmania pifanoi [4]): 5.35; pIC50 (Trypanosoma cruzi [5]): 5.42; inhibition [8]: 22%; inhibition [9]: 11%
[O-][n+]1onc2ccc(/C=C/Sc3ccc(Cl)cc3)cc21	6.00	5.72	–	–	pIC50 (Leishmania braziliensis [3]): 6.05; Ratio IC50 (Leishmania braziliensis [7]): 10; pIC50 (Leishmania pifanoi [4]): 5.34
COc1ccc(C(=O)/C=C/c2ccc3no[n+]([O-])c3c2)cc1 (stereo in doubt; 11)	–	–	7.6	–	inhibition [6]: 13%; pIC50 (J774; j774): 4.51; pIC50 (Trypanosoma cruzi [2]): 5.39
O=S(=O)(/C=C/c1ccc2no[n+]([O-])c2c1)c1ccc(F)cc1	5.20	5.12	–	–	Activity (Trypanosoma cruzi [11]): Active
Cc1ccc(S(=O)(=O)/C=C\c2ccc3no[n+]([O-])c3c2)cc1	5.29	5.44	–	–	–
[O-][n+]1onc2ccc(/C=C/[S+]([O-])c3ccccc3)cc21 (stereo in doubt; 24)	–	–	>10	–	pIC50 (J774; j774): < 3.40
O=C(/C=C/c1ccc2nonc2c1)c1ccc([N+](=O)[O-])cc1	–	< 4.00	<1.3	3.88	–
O=S(=O)(/C=C/c1ccc2no[n+]([O-])c2c1)c1ccccc1 (stereo in doubt; 4E) [listing 1 of 2 here]	–	–	10	–	pIC50 (Leishmania braziliensis [3]): 4.67; pIC50 (Trypanosoma cruzi [5]): 5.80; pIC50 (J774; j774): 4.80
[O-][n+]1onc2ccc(C=CSc3ccccc3)cc21	–	–	10	4.52	inhibition (Trypanosoma cruzi [12]): 14.5%
Cc1ccc([S+]([O-])/C=C\c2ccc3no[n+]([O-])c3c2)cc1 (stereo unspecified)	5.08	5.17	–	–	–
Cc1ccc([S+]([O-])/C=C/c2ccc3no[n+]([O-])c3c2)cc1 (stereo unspecified)	5.22	5.34	–	–	–
O=C(/C=C/c1ccc2nonc2c1)c1ccccc1	–	4.01	1.1	3.99	–
[O-][n+]1onc2ccc(/C=C\[S+]([O-])c3ccc(Cl)cc3)cc21 (stereo unspecified)	5.33	5.57	6.3	5.00	–
O=S(=O)(/C=C\c1ccc2no[n+]([O-])c2c1)c1ccccc1	–	–	10	4.96	pIC50 (Leishmania braziliensis [3]): 4.97; pIC50 (Trypanosoma cruzi [5]): 5.96
O=S(=O)(/C=C/c1ccc2no[n+]([O-])c2c1)c1ccccc1 (stereo in doubt; 4E) [listing 2 of 2 here]	–	–	–	–	inhibition (Trypanosoma cruzi [13]): 25%; Activity (Leishmania braziliensis [14]): tde
[O-][n+]1onc2ccc(/C=C/[S+]([O-])c3ccc(Cl)cc3)cc21 (stereo unspecified)	5.17	5.26	4	4.74	–
Cc1ccc(S/C=C/c2ccc3no[n+]([O-])c3c2)cc1	5.33	5.72	–	–	–
O=C(/C=C/c1ccc2no[n+]([O-])c2c1)c1ccccc1	–	5.30	9.4	4.33	inhibition [6]: 0%; inhibition [8]: 0%; inhibition (Trypanosoma cruzi [12]): 21.8%; inhibition [9]: 0%
[O-][n+]1onc2ccc(/C=C/[S+]([O-])c3ccccc3)cc21 (stereo in doubt; 3E)	–	–	11.5	–	pIC50 (Leishmania braziliensis [3]): 4.50; pIC50 (Trypanosoma cruzi [5]): 5.59; pIC50 (J774; j774): 4.52

SMILES	pIC50 (Trypanosoma cruzi [1])	pIC50 (Trypanosoma cruzi [2]; [16])	Selectivity Index [10]	pIC50 (J774; Mus musculus, J774, 48 h)	further results
O=S(=O)(/C=C\c1ccc2no[n+]([O-])c2c1)c1ccc(Cl)cc1	5.64	5.89	–	–	–
O=S(=O)(C=Cc1ccc2no[n+]([O-])c2c1)c1ccc(Cl)cc1	–	–	–	–	inhibition (Trypanosoma cruzi [12]): 4%
[O-][n+]1onc2ccc(/C=C\[S+]([O-])c3ccc(F)cc3)cc21 (stereo unspecified)	5.49	5.80	–	–	–
CCCCCCCCCCCCCCCCOP(=O)([O-])OCC[N+](C)(C)C [MILTEFOSINE]	–	–	–	–	pIC50 (Leishmania braziliensis [3]): 5.05; inhibition of growth at 5 µM (Leishmania pifanoi [15]): 85.5%
O=S(=O)(C=Cc1ccc2no[n+]([O-])c2c1)c1ccc(F)cc1	–	–	–	–	inhibition (Trypanosoma cruzi [12]): 17.6%
O=S(=O)(/C=C\c1ccc2no[n+]([O-])c2c1)c1ccc(F)cc1	5.54	5.57	–	–	inhibition [6]: 0%; inhibition [8]: 0%; Activity (Trypanosoma cruzi [11]): Active; inhibition [9]: 0%
O=C(/C=C/c1ccc2nonc2c1)c1ccc(Cl)cc1	–	< 4.00	<2.5	3.60	–
O=S(=O)(/C=C/c1ccc2no[n+]([O-])c2c1)c1ccccc1 (stereo in doubt; 25)	–	–	3.1	–	pIC50 (J774; j774): 4.11
O=C(/C=C/c1ccc2no[n+]([O-])c2c1)c1ccc([N+](=O)[O-])cc1	–	5.62	13.3	4.49	–
[O-][n+]1onc2ccc(/C=C\[S+]([O-])c3ccccc3)cc21 (stereo unspecified)	–	–	20	4.85	inhibition (Trypanosoma cruzi [13]): 25%; pIC50 (Leishmania braziliensis [3]): 5.34; pIC50 (Trypanosoma cruzi [5]): 6.15; Activity (Leishmania braziliensis [14]): tde
[O-][n+]1onc2ccc(/C=C/c3ccccc3)cc21	–	–	–	–	pIC50 (Trypanosoma cruzi [5]): 4.97
O=S(=O)(/C=C/c1ccc2no[n+]([O-])c2c1)c1ccc(Cl)cc1	5.32	5.32	–	–	–
[O-][n+]1onc2ccc(/C=C/[S+]([O-])c3ccc(F)cc3)cc21 (stereo unspecified)	5.21	5.35	–	–	–
[O-][n+]1onc2ccc(/C=C\c3ccccc3)cc21	–	–	–	–	pIC50 (Trypanosoma cruzi [5]): 5.15
[O-][n+]1onc2ccc(/C=C/Sc3ccc(F)cc3)cc21	5.26	5.30	7	4.46	pIC50 (Leishmania braziliensis [3]): 5.37; pIC50 (Leishmania pifanoi [4]): 5.37; Activity (Trypanosoma cruzi [11]): Active
C=CS(=O)(=O)Cc1ccc2no[n+]([O-])c2c1	–	–	–	–	pIC50 (Leishmania braziliensis [3]): 4.77; pIC50 (Trypanosoma cruzi [5]): 4.84; Activity (Leishmania braziliensis [14]): tde; inhibition (Trypanosoma cruzi [12]): 58.5%
O=C(/C=C/c1ccc2no[n+]([O-])c2c1)c1ccc(Cl)cc1	–	4.60	1.1	4.55	–
Cc1ccc(S/C=C\c2ccc3no[n+]([O-])c3c2)cc1	5.39	5.38	–	–	–
[O-][n+]1onc2ccc(/C=C\Sc3ccc(F)cc3)cc21	5.23	4.92	–	–	pIC50 (Leishmania braziliensis [3]): 5.77; pIC50 (Leishmania pifanoi [4]): 5.35; Activity (Trypanosoma cruzi [11]): Active
Cc1ccc(S(=O)(=O)/C=C/c2ccc3no[n+]([O-])c3c2)cc1	5.02	5.37	1.1	5.10	–
